Experimental findings from ChEMBL document CHEMBL4190245, “Caffeic Acid Phenethyl Ester from the Twigs of Cinnamomum cassia Inhibits Malignant Cell Transformation by Inducing c-Fos Degradation” (J Nat Prod, 2017) are described below.

Each structure is given as a SMILES string. The source made the active and inactive calls. No cut-off for these calls is given here.

Data set [1] is filed under the species Mus musculus. Kind of data set: Induction of proteasome-mediated c-fos degradation in EGF-stimulated mouse JB6 P+ cells assessed as inhibition of c-fos phosphorylation at S32 residue at 0.5 to 1 uM preincubated for 1 hr followed by EGF stimulation and measured after 15 mins by Western blot method. The method, boiled down: (§1)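 JB6 P+ cells were serum-starved 24 h, pretreated 1 h with compound (0.5 and 1 μM), then stimulated with EGF (10 ng/mL) and harvested after 15 min. Lysates (10−60 μg protein) were run on SDS-PAGE and immunoblotted for phospho or total proteins, with chemiluminescent detection.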
(Immunoblotting shows a protein as a band on a membrane.)

Data set [2] is filed under the species Mus musculus. The data set is described as follows: Inhibition of EGF-induced mouse JB6 P+ cells transformation at 0.25 to 2 uM after 12 days by microscopy based soft agar assay. Format: functional. The method, boiled down: (§2)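 Soft agar: 8 × 10^3 cells/mL in 0.3% BME top agar with 10% FBS, compound and EGF or TPA, layered over 0.5% agar in BME with 10% FBS and the same additions; kept 1 to 2 weeks at 37 °C in 5% CO2, colonies counted by microscope; triplicate means ± SD.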

Data set [3] is filed under the species Mus musculus. Kind of data set: Inhibition of TPA-induced mouse JB6 P+ cells transformation at 0.25 to 2 uM after 14 days by microscopy based soft agar assay. Format: functional. The method, boiled down:
as §2

The nature of data set [4]: Cytotoxicity against mouse JB6 P+ cells up to 10 uM after 24 to 48 hrs by CellTiter96 AQueous one solution assay. Format: cell-based. The method, boiled down: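 JB6 P+ cells seeded, incubated overnight, then switched to 0.1% FBS MEM and compound added; viability read by MTS reagent at 24 and 48 h; triplicate samples, means ± standard deviation.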
For data set [5], the species on record is Mus musculus. Kind of data set: Inhibition of EGF-induced cell cycle progression in mouse epidermal JB6 P+ cells assessed as reduction in accumulation at G2/M phase at 0.5 to 1 uM preincubated for 1 hr followed by EGF challenge and measured after 24 hrs by propidium iodide staining-based FACS analysis. Format: functional. The method in brief:
(§3)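 Seeded at 1.5 × 10^5 cells per 60 mm dish, starved 24 h in 0.1% FBS MEM, pretreated 1 h with compound, then EGF (10 ng/mL) for 24 h; cells fixed in cold 70% ethanol overnight, stained with RNase A and propidium iodide for 30 min at room temperature, analysed by flow cytometry; n = 3.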

The species named for data set [6] is Mus musculus. Kind of data set: Induction of proteasome-mediated c-fos degradation (unknown origin) expressed in EGF-stimulated mouse JB6 P+ cells co-expressing AP1-lucifearse assessed as inhibition of AP-1 activation preincubated for 1 hr followed by EGF stimulation for 4 hrs by luciferase reporter gene assay. Format: cell-based. The method in brief:
(§4)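 JB6 P+ cells stably carrying an AP-1 luciferase reporter (kept in 5% FBS MEM with 200 μg/mL G418) were starved 24 h in 0.1% FBS MEM, given compound 1 h before EGF (10 ng/mL) or TPA (20 ng/mL), lysed in phosphate/Triton buffer pH 7.8 and read for firefly luciferase; n = 3.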

Data set [7] is filed under the species Mus musculus. The data set is described as follows: Induction of proteasome-mediated c-fos degradation (unknown origin) expressed in TPA-stimulated mouse JB6 P+ cells co-expressing AP1-lucifearse assessed as inhibition of AP-1 activation preincubated for 1 hr followed by TPA stimulation for 4 hrs by luciferase reporter gene assay. Format: cell-based. The method, boiled down: as §4

The species entered for data set [8] is Mus musculus. The data set is described as follows: Inhibition of EGF-induced cell cycle progression in mouse epidermal JB6 P+ cells assessed as accumulation at G1 phase at 0.5 to 1 uM preincubated for 1 hr followed by EGF challenge measured after 24 hrs by propidium iodide staining-based FACS analysis. Format: functional. The method, boiled down: as §3
For orientation: In flow cytometry, cells or beads pass a laser one at a time.

The species named for data set [9] is Mus musculus. Kind of data set: Induction of proteasome-mediated c-fos degradation in EGF-stimulated mouse JB6 P+ cells assessed as reduction in total c-fos protein level at 0.5 to 1 uM preincubated for 1 hr followed by EGF stimulation and measured after 15 mins by Western blot method. The method in brief: as §1
Data set [10] is filed under the species Mus musculus. Kind of data set: Inhibition of EGF-induced mouse JB6 P+ cells transformation after 12 days by microscopy based soft agar assay. Format: functional. The method in brief: as §2
For data set [11], the species on record is Mus musculus. Kind of data set: Inhibition of TPA-induced mouse JB6 P+ cells transformation after 14 days by microscopy based soft agar assay. Format: functional. The method in brief: as §2
The species entered for data set [12] is Mus musculus. The data set is described as follows: Inhibition of EGF-induced cell cycle progression in mouse epidermal JB6 P+ cells assessed as reduction in accumulation at G2/M phase at 0.25 to 1 uM preincubated for 1 hr followed by EGF challenge and measured after 24 hrs by propidium iodide staining-based FACS analysis. Format: functional. The method in brief: as §3

For data set [13], the species on record is Mus musculus. The data set is described as follows: Induction of proteasome-mediated c-fos degradation in EGF-stimulated mouse JB6 P+ cells assessed as reduction in c-fos activity at 0.25 to 1 uM preincubated for 1 hr followed by EGF stimulation. The method in brief:
(§5)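 The TransAM AP-1 family ELISA was run on cell extracts: wells coated with AP-1 binding oligonucleotide, probed with a c-Fos or p-c-Jun specific primary antibody, then an HRP secondary, and absorbance read at 450 nm; n = 3.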

For data set [14], the target named is Transcription factor Jun (Mus musculus) (UniProt P05627). The data set is described as follows: Effect on phosphorylated c-jun in EGF-stimulated mouse JB6 P+ cells at 0.25 to 1 uM preincubated for 1 hr followed by EGF stimulation. The method in brief:
as §5

For data set [15], the species on record is Mus musculus. The data set is described as follows: Inhibition of ERK phosphorylation at T202/Y204 residue in EGF-stimulated mouse JB6 P+ cells at 0.5 to 1 uM preincubated for 1 hr followed by EGF stimulation and measured after 15 mins by Western blot method. The method, boiled down: as §1
For data set [16], the species on record is Mus musculus. Kind of data set: Inhibition of RSK phosphorylation at T359/S363 residue in EGF-stimulated mouse JB6 P+ cells at 0.5 to 1 uM preincubated for 1 hr followed by EGF stimulation and measured after 15 mins by Western blot method. The method, boiled down: as §1
The species named for data set [17] is Mus musculus. Kind of data set: Inhibition of CREB phosphorylation at S133 residue in EGF-stimulated mouse JB6 P+ cells at 0.5 to 1 uM preincubated for 1 hr followed by EGF stimulation and measured after 15 mins by Western blot method. The method, boiled down:
as §1

The species entered for data set [18] is Mus musculus. The data set is described as follows: Inhibition of EGF-induced c-fos mRNA expression in mouse JB6 P+ cells at 0.5 to 1 uM preincubated for 1 hr followed by EGF stimulation and measured after 15 mins by real-time PCR method. Format: functional, cell-based. The method in brief:
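Compound given 1 h before EGF (10 ng/mL); total RNA extracted 15 min later, reverse-transcribed and c-fos quantified by SYBR Green real-time PCR (95 °C 10 min, then 40 cycles of 95 °C 15 s and 59 °C 1 min); n = 3.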

The species entered for data set [19] is Mus musculus. Kind of data set: Induction of proteasome-mediated c-fos degradation in EGF-stimulated mouse JB6 P+ cells assessed as reduction in c-fos protein level at 1 uM preincubated for 1 hr followed by EGF stimulation for 15 mins in presence of 10 uM proteasome inhibitor MG132 by Western blot method. The method in brief: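 Cells serum-starved 24 h, pretreated with MG132 (10 μM) plus compound (0.5 and 1 μM), collected 15 min after EGF (10 ng/mL); lysates immunoblotted for c-Fos.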

For data set [20], the species on record is Mus musculus. Kind of data set: Inhibition of EGF-induced cell cycle progression in mouse epidermal JB6 P+ cells assessed as accumulation at G1 phase at 0.25 to 1 uM preincubated for 1 hr followed by EGF challenge measured after 24 hrs by propidium iodide staining-based FACS analysis. Format: functional. The method, boiled down: as §3
For data set [21], the species on record is Mus musculus. The data set is described as follows: Induction of proteasome-mediated c-fos degradation in EGF-stimulated mouse JB6 P+ cells assessed as reduction in c-fos protein level at 1 uM preincubated for 1 hr followed by EGF stimulation for 15 mins by Western blot method. The method, boiled down: as §1

Sequence of Transcription factor Jun (Mus musculus) (P05627 whole entry): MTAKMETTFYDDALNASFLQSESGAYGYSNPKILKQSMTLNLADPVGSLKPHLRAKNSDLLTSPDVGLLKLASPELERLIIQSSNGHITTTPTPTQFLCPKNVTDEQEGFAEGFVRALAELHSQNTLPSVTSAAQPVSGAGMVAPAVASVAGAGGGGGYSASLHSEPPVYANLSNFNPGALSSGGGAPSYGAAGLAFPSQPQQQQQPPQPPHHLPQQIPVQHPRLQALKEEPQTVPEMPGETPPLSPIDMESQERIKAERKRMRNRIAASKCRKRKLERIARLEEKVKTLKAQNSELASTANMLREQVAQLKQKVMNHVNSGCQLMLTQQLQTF

With `O=C(O)/C=C/c1ccc(O)c(O)c1` [CAFFEIC ACID], the result in the data set listed under Mus musculus [1], in the data set listed under Mus musculus [6], in the data set filed under Mus musculus [7] and in the data set listed under Mus musculus [9] was inactive. Also, the inhibition result in the data set listed under Mus musculus [2], in the data set listed under Mus musculus [3], in the data set filed under Mus musculus [5] and in the data set filed under Mus musculus [8] was “inactive” each time. Besides, in data set [4], the Activity result is “Non-Toxic”.
Turning to `O=C(/C=C/c1ccc(O)c(O)c1)OCCc1ccccc1` [CAFFEIC ACID PHENETHYL ESTER], the result in the data set filed under Mus musculus [1], in the data set listed under Mus musculus [13], in the data set filed under Mus musculus [9] and in the data set listed under Mus musculus [21] was Active. Further, the inhibition entry in the data set listed under Mus musculus [10] and in the data set listed under Mus musculus [11] was “Dose-dependent effect” each time. Besides, in data set [4], the Activity result is listed as “Non-Toxic”. The inhibition result in the data set listed under Mus musculus [12] and in the data set filed under Mus musculus [20] was “Active” in each case. In addition, the outcome (in data set [14]; in the data set listed under Mus musculus [19]) was inactive. Also, the inhibition result in the data set listed under Mus musculus [15], in the data set listed under Mus musculus [16], in the data set filed under Mus musculus [17] and in the data set listed under Mus musculus [18] was “inactive” in each case.
